Converted amounts (≈) assume the structure as drawn.
Assays:
P388 = test: Cytotoxic activity against mouse leukemia P388 cell line; type: functional
Outline: (§1)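 Growth inhibition (IC50) of mouse leukemia P388 and human lung cancer PC-6 and PC-12 cells after 72 h continuous exposure to compound; IC50 taken as the concentration giving 50% growth inhibition.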

Mus musculus [1] = test: Mortality was determined in mice inoculated with B16 melanoma BL6 cells sc at a dose 40.5 mg/kg by peroral administration; 0/6; type: functional; conditions: route oral
[2] = Solubility of compound in JP1 at pH 1.2 using UV assay; type: physicochemical; conditions: JP1, pH 1.2
PC-12 = test: Cytotoxic activity against human lung cancer PC-12 cell line
Mus musculus [3] = test: Mean tumor weight was determined in mice inoculated with B16 melanoma BL6 cells sc at a dose 12 mg/kg iv [IR (%) = (1-TWt/TWc)*100]; type: functional
Outline: (§2)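 C57BL/6 mice (six per group) received subcutaneous B16 melanoma BL6 cells on day 0 and a single iv or oral dose on day 4. Tumors were excised and weighed on day 15. Inhibition rate IR (%) = (1 − mean treated tumor weight/mean control tumor weight) × 100.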

Mus musculus [4] = test: Maximum rate of body weight loss was determined in mice inoculated with B16 melanoma BL6 cells sc at a dose 40.5 mg/kg by peroral administration; type: functional; conditions: route oral
Outline: (§3)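 On day 0, B16 melanoma BL6 cells (cultured line) were implanted subcutaneously into C57BL/6 mice, six per group. A single iv or oral dose was given on day 4, and body weight was followed. BWLmax (%) is the maximum rate of body weight loss; a value below 0 means no loss.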

Mus musculus [5] = test: Mortality was determined in mice inoculated with B16 melanoma BL6 cells sc at a dose 12 mg/kg by intravenous administration; 0/6; type: functional
Mus musculus [6] = test: Mortality was determined in mice inoculated with B16 melanoma BL6 cells sc at a dose 8 mg/kg by intravenous administration; 0/6; type: functional
Mus musculus [7] = test: Mean tumor weight was determined in mice inoculated with B16 melanoma BL6 cells sc at a dose 8 mg/kg iv [IR (%) = (1-TWt/TWc)*100]; type: functional; outline: as §2
Mus musculus [8] = test: Maximum rate of body weight loss was determined in mice inoculated with B16 melanoma BL6 cells sc at a dose 12 mg/kg by intravenous administration; type: functional; outline: as §3
PC-6 = test: Cytotoxic activity against human lung cancer PC-6 cell line; type: functional; outline: as §1
Mus musculus [9] = test: Mortality was determined in mice inoculated with B16 melanoma BL6 cells sc at a dose 18 mg/kg by intravenous administration; 0/6; type: functional
Mus musculus [10] = test: Maximum rate of body weight loss was determined in mice inoculated with B16 melanoma BL6 cells sc at a dose 8 mg/kg by intravenous administration; type: functional; outline: as §3
Mus musculus [11] = test: Mortality was determined in mice inoculated with B16 melanoma BL6 cells sc at a dose 27 mg/kg by peroral administration; 0/6; type: functional; conditions: route oral
Mus musculus [12] = test: Maximum rate of body weight loss was determined in mice inoculated with B16 melanoma BL6 cells sc at a dose 12 mg/kg by peroral administration; type: functional; conditions: route oral; outline: as §3
Mus musculus [13] = test: Mortality was determined in mice inoculated with B16 melanoma BL6 cells sc at a dose 27 mg/kg by intravenous administration; 0/6; type: functional
Mus musculus [14] = test: Mean tumor weight was determined in mice inoculated with B16 melanoma BL6 cells sc at a dose 18 mg/kg iv [IR (%) = (1-TWt/TWc)*100]; type: functional; outline: as §2
Mus musculus [15] = test: Mean tumor weight was determined in mice inoculated with B16 melanoma BL6 cells sc at a dose 27 mg/kg po [IR (%) = (1-TWt/TWc)*100]; type: functional; outline: as §2
Mus musculus [16] = test: Maximum rate of body weight loss was determined in mice inoculated with B16 melanoma BL6 cells sc at a dose 27 mg/kg by peroral administration; type: functional; conditions: route oral; outline: as §3
[17] = Solubility of compound in JP2 at pH 6.8 using UV assay; type: physicochemical; conditions: JP2, pH 6.8
Mus musculus [18] = test: Mean tumor weight was determined in mice inoculated with B16 melanoma BL6 cells sc at a dose 12 mg/kg po [IR (%) = (1-TWt/TWc)*100]; type: functional; outline: as §2
Mus musculus [19] = test: Maximum rate of body weight loss was determined in mice inoculated with B16 melanoma BL6 cells sc at a dose 18 mg/kg by peroral administration; type: functional; conditions: route oral; outline: as §3
Mus musculus [20] = test: Mean tumor weight was determined in mice inoculated with B16 melanoma BL6 cells sc at a dose 18 mg/kg po [IR (%) = (1-TWt/TWc)*100]; type: functional; outline: as §2
[21] = Solubility in water using UV assay; type: physicochemical
Mus musculus [22] = test: Mean tumor weight was determined in mice inoculated with B16 melanoma BL6 cells sc at a dose 40.5 mg/kg po [IR (%) = (1-TWt/TWc)*100]; type: functional; outline: as §2
Mus musculus [23] = test: Mean tumor weight was determined in mice inoculated with B16 melanoma BL6 cells sc at a dose 27 mg/kg iv [IR (%) = (1-TWt/TWc)*100]; type: functional; outline: as §2
Mus musculus [24] = test: Maximum rate of body weight loss was determined in mice inoculated with B16 melanoma BL6 cells sc at a dose 27 mg/kg by intravenous administration; type: functional; outline: as §3
Mus musculus [25] = test: Maximum rate of body weight loss was determined in mice inoculated with B16 melanoma BL6 cells sc at a dose 18 mg/kg by intravenous administration; type: functional; outline: as §3
Mus musculus [26] = test: Mortality was determined in mice inoculated with B16 melanoma BL6 cells sc at a dose 12 mg/kg by peroral administration; 0/6; type: functional; conditions: route oral
Mus musculus [27] = test: Mortality was determined in mice inoculated with B16 melanoma BL6 cells sc at a dose 18 mg/kg by peroral administration; 0/6; type: functional; conditions: route oral
Mus musculus [28] = test: Maximum rate of body weight loss was determined in mice inoculated with B16 melanoma BL6 cells sc at a dose 100 mg/kg by intravenous administration; type: functional; outline: as §3
Mus musculus [29] = test: Mean tumor weight was determined in mice inoculated with B16 melanoma BL6 cells sc at a dose 600 mg/kg po [IR (%) = (1-TWt/TWc)*100]; type: functional; outline: as §2
Mus musculus [30] = test: Mortality was determined in mice inoculated with B16 melanoma BL6 cells sc at a dose 600 mg/kg by peroral administration; 0/6; type: functional; conditions: route oral
Mus musculus [31] = test: Mean tumor weight was determined in mice inoculated with B16 melanoma BL6 cells sc at a dose 100 mg/kg iv [IR (%) = (1-TWt/TWc)*100]; type: functional; outline: as §2
Mus musculus [32] = test: Maximum rate of body weight loss was determined in mice inoculated with B16 melanoma BL6 cells sc at a dose 600 mg/kg by peroral administration; type: functional; conditions: route oral; outline: as §3
Mus musculus [33] = test: Mortality was determined in mice inoculated with B16 melanoma BL6 cells sc at a dose 100 mg/kg by intravenous administration; 0/6; type: functional

CC(=O)O[C@@]12CO[C@@H]1CC[C@@]1(C)[C@@H]3O[C@H](CN4CCOCC4)O[C@@H]3C3=C(C)[C@@H](OC(=O)[C@](C)(O)[C@@H](NC(=O)c4ccccc4)c4ccccn4)C[C@@](O)([C@@H](OC(=O)c4ccccc4)[C@@H]12)C3(C)C
GI50 (P388): 0.19 ng/mL (≈ 0.000206 µM)
Mortality (Mus musculus [1]): 0
solubility [2]: > 1800 µg/mL
GI50 (PC-12): 0.57 ng/mL (≈ 0.000617 µM)
IR (Mus musculus [3]): 75.4%
BWLmax (Mus musculus [4]): 4.1%
Mortality (Mus musculus [5]): 0
Mortality (Mus musculus [6]): 0
IR (Mus musculus [7]): 61.3%
BWLmax (Mus musculus [8]): <0%
GI50 (PC-6): 0.45 ng/mL (≈ 0.000487 µM)
Mortality (Mus musculus [9]): 0
BWLmax (Mus musculus [10]): <0%
Mortality (Mus musculus [11]): 0
BWLmax (Mus musculus [12]): <0%
Mortality (Mus musculus [13]): 0
IR (Mus musculus [14]): 89.8%
IR (Mus musculus [15]): 91.3%
BWLmax (Mus musculus [16]): <0%
solubility [17]: < 4 µg/mL
IR (Mus musculus [18]): 23.4%
BWLmax (Mus musculus [19]): <0%
IR (Mus musculus [20]): 59.7%
solubility [21]: < 4 µg/mL
IR (Mus musculus [22]): 96.9%
IR (Mus musculus [23]): 95.8%
BWLmax (Mus musculus [24]): 2.4%
BWLmax (Mus musculus [25]): <0%
Mortality (Mus musculus [26]): 0
Mortality (Mus musculus [27]): 0

CC(=O)O[C@@]12CO[C@@H]1CC[C@@]1(C)[C@@H]3O[C@H](CN4CCOCC4)O[C@@H]3C3=C(C)[C@@H](OC(=O)[C@H](O)[C@@H](NC(=O)OC(C)(C)C)c4ccccc4)C[C@@](O)([C@@H](OC(=O)c4ccccc4)[C@@H]12)C3(C)C
GI50 (P388): 0.02 ng/mL (≈ 2.21e-05 µM)
solubility [2]: 1200 µg/mL (≈ 1330 µM)
GI50 (PC-12): 0.02 ng/mL (≈ 2.21e-05 µM)
GI50 (PC-6): 0.38 ng/mL (≈ 0.00042 µM)
solubility [17]: < 4 µg/mL
solubility [21]: < 4 µg/mL

CC(=O)O[C@@]12CO[C@@H]1C[C@H](O)[C@@]1(C)C(=O)[C@H](O)C3=C(C)[C@@H](OC(=O)[C@H](O)[C@@H](NC(=O)OC(C)(C)C)c4ccccc4)C[C@@](O)([C@@H](OC(=O)c4ccccc4)[C@H]21)C3(C)C.O.O.O [DOCETAXEL]
GI50 (P388): 0.78 ng/mL
BWLmax (Mus musculus [28]): <0%
solubility [2]: < 4 µg/mL
GI50 (PC-12): 14.9 ng/mL
IR (Mus musculus [29]): 6.2%
GI50 (PC-6): 0.41 ng/mL
solubility [17]: < 4 µg/mL
Mortality (Mus musculus [30]): 0
solubility [21]: < 4 µg/mL
IR (Mus musculus [31]): 95.1%
BWLmax (Mus musculus [32]): <0%
Mortality (Mus musculus [33]): 0

CC(=O)O[C@H]1C(=O)[C@@]2(C)[C@H]([C@H](OC(=O)c3ccccc3)[C@]3(O)C[C@H](OC(=O)[C@H](O)[C@@H](NC(=O)c4ccccc4)c4ccccc4)C(C)=C1C3(C)C)[C@]1(OC(C)=O)CO[C@@H]1C[C@@H]2O [PACLITAXEL]
GI50 (P388): 2.93 ng/mL (≈ 0.00343 µM)
GI50 (PC-12): 539 ng/mL (≈ 0.631 µM)
GI50 (PC-6): 1.27 ng/mL (≈ 0.00149 µM)

Reference: ChEMBL document CHEMBL1136257, “New highly active taxoids from 9beta-dihydrobaccatin-9,10-acetals. Part 3” (Bioorg Med Chem Lett, 2003)
